# Legend:
# [1] = system: M9-ENL1 cells; assay: Cytotoxicity against M9-ENL1 leukemia cells; assay type: cell-based; details: for fold lower LC50 of C9 analog vs. C14-functionalized counterpart: 4, 6, 11 compared to 5, 7, 12
# [2] = Human umbilical cord blood cell cytotoxicity test; assay type: cell-based; details: human, hUBC LC50, human umbilical cord blood cells, cell viability, mean ± SD (n = 3)
# Procedure, shortened: (§1)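 Fresh cord blood (within 48 h of collection) was separated on a Ficoll-Paque gradient and cultured without cryopreservation at 37 °C, 5% CO2, in serum-free Iscove's MDM with 20% BIT 9500, LDL and β-mercaptoethanol. Cells got ≥3 doses of test compound from DMSO stock for 24 h, were stained for CD45, CD34 and DAPI, and were analysed by flow cytometry. Viable CD34+CD45dim percentage was compared with vehicle.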
# [3] = system: human umbilical cord blood cells (hUBC); assay: Human umbilical cord blood cell cytotoxicity test; assay type: cell-based; details: read-out: hUBC LC50; human umbilical cord blood cells, 24 h, cell viability, mean ± SD (n = 3)
# Procedure, shortened: as §1
# [4] = Solubility in buffered solutions at neutral pH; assay type: physicochemical
smiles,measurement,setting,value
"C=C1C(=O)O[C@H]2[C@H]1C[C@H](OC(=O)c1ccc3ccccc3c1)/C(C)=C/CC[C@@]1(C)O[C@@H]21 [Compound 4, (3aS,5S,9aR,10aS,10bS,E)-6,9a-dimethyl-3-methylene-2oxo2,3,3a,4,5,8,9,9a,10a,10bdecahydrooxireno[2′,3′:9,10]cycl odeca [1,2-b]furan-5-yl 2-naphthoate]",fold lower LC50 of C9 analog vs. C14-functionalized counterpart,[1],2- to 3 fold
"C=C1C(=O)O[C@H]2[C@H]1C[C@H](OC(=O)c1cn(C)c3ccccc13)/C(C)=C/CC[C@@]1(C)O[C@@H]21 [Compound 6, (3aS,5S,9aR,10aS,10bS,E)-6,9a-dimethyl-3-methylene-2-oxo-2,3,3a,4,5,8,9,9a,10a,10b decahydrooxireno [2′,3′:9,10] cyclodeca[1,2-b]furan-5-yl 1-methyl-1H-indole-3-carboxylate]",fold lower LC50 of C9 analog vs. C14-functionalized counterpart,[1],2- to 3 fold
"C=C1C(=O)O[C@H]2[C@H]1C[C@H](OC(=O)c1cc(-c3ccc(Cl)cc3)on1)/C(C)=C/CC[C@@]1(C)O[C@@H]21 [Compound 11, (3aR,5S,9aR,10aS,10bS,E)-6,9a-dimethyl-3-methylene-2-oxo-2,3,3a,4,5,8,9,9a,10a,10b-decahydrooxireno[2′,3′:9,10] cyclodeca[1,2-b]furan-5-yl 5-(4-chlorophenyl)isoxazole-3-carboxylate]",fold lower LC50 of C9 analog vs. C14-functionalized counterpart,[1],2- to 3 fold
"C=C1C(=O)O[C@H]2[C@H]1CC/C(COCc1ccccc1)=C/CC[C@@]1(C)O[C@@H]21 [Compound 14, (3aR,9aR,10aS,10bS,Z)-6-((benzyloxy)methyl)-9a-methyl-3-methylene-3a,4,5,8,9,9a,10a,10b-octahydrooxireno[2′,3′:9,10] cyclodeca[1,2-b]furan-2(3H)-one]",fold lower cytotoxicity compared to C14-benzoylated counterpart,[1],2 fold
"C=C1C(=O)O[C@H]2[C@H]1C[C@H](OC(C(=O)OCC)c1ccccc1C(F)(F)F)/C(C)=C/CC[C@@]1(C)O[C@@H]21 (stereo partly drawn) [Compound 20, ethyl2-(((3aR,5S,9aR,10aS,10bS,E)-6,9a-dimethyl-3-methylene-2-oxo-2,3,3a,4,5,8,9,9a,10a,10b-decahydrooxireno [2′,3′:9,10]cyclodeca[1,2-b]furan-5-yl)oxy)-2-(2-(trifluoromethyl)phenyl)acetate]","fold lower LC50 than the phenyl-containing counterparts (18, 19)",[1],2- to 3 fold
"C=C1C(=O)O[C@H]2[C@H]1CC/C(COC(C(=O)OCC)c1ccccc1C(F)(F)F)=C/CC[C@@]1(C)O[C@@H]21 (stereo partly drawn) [Compound 21, ethyl2-(((3aR,9aR,10aS,10bS,Z)-9a-methyl-3-methylene-2-oxo-2,3,3a,4,5,8,9,9a,10a,10b-decahydrooxireno[2′,3′:9,10]cyclodeca[1,2-b]furan-6-yl)methoxy)-2-(2-(trifluoromethyl)phenyl)acetate]","fold lower LC50 than the phenyl-containing counterparts (18, 19)",[1],2- to 3 fold
"C=C1C(=O)O[C@H]2[C@H]1C[C@H](OC(C(=O)OCC)c1ccc(C(F)(F)F)cc1)/C(C)=C/CC[C@@]1(C)O[C@@H]21 (stereo partly drawn) [Compound 22, ethyl 2-(((3aR,5S,9aR,10aS,10bS,E)-6,9a-dimethyl-3-methylene-2-oxo-2,3,3a,4,5,8,9,9a,10a,10b-decahydrooxireno [2′,3′:9,10]cyclodeca[1,2-b]furan-5-yl)oxy)-2-(4-(trifluoromethyl)phenyl)acetate]","fold lower LC50 than the phenyl-containing counterparts (18, 19)",[1],2- to 3 fold
"C=C1C(=O)O[C@H]2[C@H]1C[C@H](OC(C(=O)OCC)c1ccc(C(F)(F)F)cc1)/C(C)=C/CC[C@@]1(C)O[C@@H]21 (stereo partly drawn) [Compound 22a, ethyl 2-(((3aR,5S,9aR,10aS,10bS,E)-6,9a-dimethyl-3-methylene-2-oxo-2,3,3a,4,5,8,9,9a,10a,10b-decahydrooxireno [2′,3′:9,10]cyclodeca[1,2-b]furan-5-yl)oxy)-2-(4-(trifluoromethyl)phenyl)acetate]",CC50 at 24 h,[2],> 5 µM
"C=C1C(=O)O[C@@H]2[C@@H]1CC/C(COC(C(=O)OCC)c1ccc(C(F)(F)F)cc1)=C/CC[C@]1(C)O[C@H]21 (stereo partly drawn) [Compound 23, ethyl 2-(((3aR,9aR,10aS,10bS,Z)-9a-methyl-3-methylene-2-oxo-2,3,3a,4,5,8,9,9a,10a,10b-decahydrooxireno[2′,3′:9,10]cyclodeca[1,2-b]furan-6-yl)methoxy)-2-(4-(trifluoromethyl)phenyl)acetate]","fold lower LC50 than the phenyl-containing counterparts (18, 19)",[1],2- to 3 fold
"C=C1C(=O)O[C@@H]2[C@@H]1CC/C(COC(C(=O)OCC)c1ccc(C(F)(F)F)cc1)=C/CC[C@]1(C)O[C@H]21 (stereo partly drawn) [Compound 23b, ethyl 2-(((3aR,9aR,10aS,10bS,Z)-9a-methyl-3-methylene-2-oxo-2,3,3a,4,5,8,9,9a,10a,10b-decahydrooxireno[2′,3′:9,10]cyclodeca[1,2-b]furan-6-yl)methoxy)-2-(4-(trifluoromethyl)phenyl)acetate]",CC50,[3],> 5 µM
"C=C1C(=O)O[C@H]2[C@H]1C[C@H](OC(C(=O)OCc1ccccc1)c1ccccc1)/C(C)=C/CC[C@@]1(C)O[C@@H]21 (stereo partly drawn) [Compound 25a, benzyl 2-(((3aR,5S,9aR,10aS,10bS,E)-6,9a-dimethyl-3-methylene-2-oxo-2,3,3a,4,5,8,9,9a,10a,10b-decahydrooxireno [2′,3′:9,10]cyclodeca[1,2-b]furan-5-yl)oxy)-2-phenylacetate]",CC50 at 24 h,[2],> 5 µM
"C=C1C(=O)O[C@H]2[C@H]1C[C@H](OC(C(=O)OCc1ccccc1)c1ccccc1)/C(C)=C/CC[C@@]1(C)O[C@@H]21 (stereo partly drawn) [Compound 25b, benzyl 2-(((3aR,5S,9aR,10aS,10bS,E)-6,9a-dimethyl-3-methylene-2-oxo-2,3,3a,4,5,8,9,9a,10a,10b-decahydrooxireno [2′,3′:9,10]cyclodeca[1,2-b]furan-5-yl)oxy)-2-phenylacetate]",CC50,[3],> 5 µM
"C=C1C(=O)O[C@H]2[C@H]1C[C@H](OC(C(=O)OCCN1CCOCC1)c1ccccc1)/C(C)=C/CC[C@@]1(C)O[C@@H]21 (stereo partly drawn) [Compound 27, 2-morpholinoethyl2-(((3aR,5S,9aR,10aS,10bS,E)-6,9a-dimethyl-3-methylene-2-oxo-2,3,3a,4,5,8,9,9a,10a,10b-decahydrooxireno[2′,3′:9,10]cyclodeca[1,2-b]furan-5-yl)oxy)-2-phenyl acetate]",fold reduction of activity compared to PTL,[1],3 to 5 folds
same,solubility in buffered solutions,[4],improved solubility
"C=C1C(=O)O[C@H]2[C@H]1CC/C(COC(C(=O)OCCN1CCOCC1)c1ccccc1)=C/CC[C@@]1(C)O[C@@H]21 (stereo partly drawn) [Compound 28, 2-morpholinoethyl 2-(((3aR,9aR,10aS,10bS,Z)-9a-methyl-3-methylene-2-oxo-2,3,3a,4,5,8,9,9a,10a,10b-decahydrooxireno [2′,3′:9,10]cyclodeca[1,2-b]furan-6-yl)methoxy)-2-phenylacetate]",fold reduction of activity compared to PTL,[1],3 to 5 folds
same,solubility in buffered solutions,[4],improved solubility
"C=C1C(=O)O[C@H]2[C@H]1CC/C(COC(C(=O)OCCN1CCCC1)c1ccccc1)=C/CC[C@@]1(C)O[C@@H]21 (stereo partly drawn) [Compound 29, 2-(pyrrolidin-1-yl)ethyl 2-(((3aR,5S,9aR,10aS,10bS,E)-6,9a-dimethyl-3-methylene-2-oxo-2,3,3a,4,5,8,9,9a,10a,10b-decahydrooxireno[2′,3′:9,10]cyclodeca[1,2-b]furan-5-yl)oxy)-2-phenylacetate]",fold reduction of activity compared to PTL,[1],3 to 5 folds
same,solubility in buffered solutions,[4],improved solubility
"C=C1C(=O)O[C@H]2[C@H]1CC/C(C)=C/CC[C@@]1(C)O[C@@H]21 [PTL, parthenolide, reference compound]",CC50 at 24 h,[2],> 20 µM
